Results reported in article PMC10681497 (CPT: Pharmacometrics & Systems Pharmacology, 2023).
Read-outs that look alike come from different tables or passages of the source.

Columns and labels:
[1] = previously characterized; cited from earlier work
[2] = previously characterized; cited from earlier work; remark: listed apart in the source
[3] = cited from earlier work
[4] = tested on: serum phosphate concentration; experiment: Exposure-response Emax model of serum phosphate change from baseline; set-up: species or system human; conditions: in vivo
How it was run: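 Serum phosphate was measured in serum chemistry in 300 pooled monotherapy patients from FIGHT‑101, ‑102 and ‑202. The change from baseline was the mean of C1D8 and C1D15. A three‑parameter Emax nonlinear model related this change to model‑derived AUCss, with baseline serum phosphate as a covariate. Parameters were the maximum change (Emax) and the exposure giving 50% of the maximum increase.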

[5] = Simulated steady-state exposure; conditions: human, plasma, oral, 13.5 mg
How it was run: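 Each patient's dense steady‑state post hoc concentration‑time profile was simulated from the updated population PK model. Cmax,ss, Cmin,ss and AUCss were then derived by noncompartmental methods, with oral once‑daily dosing of 13.5 mg.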

[6] = tested on: OCT2; conditions: read-out: IC50, OCT2; cited from earlier work
[7] = tested on: patients with CCA with FGFR2 fusions/re‐arrangements; conditions: for Median PFS: 13.5 mg once daily
[8] = tested on: MATE1; conditions: read-out: IC50, MATE1; cited from earlier work
[9] = tested on: serum creatinine concentration; experiment: Exposure-response Emax model of serum creatinine percent change from baseline; assay type: in vivo, human
How it was run: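 Serum creatinine was measured in routine serum chemistry in 300 pooled monotherapy patients from FIGHT‑101, FIGHT‑102 and FIGHT‑202, using the mean of C1D8 and C1D15. A three‑parameter Emax nonlinear model related percent change from baseline to AUCss. Emax is the maximum change, with a half‑maximal exposure term. For prediction, AUCss was the mean post hoc value at 13.5 mg q.d. and was dose‑scaled for 6, 9 and 20 mg.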

[10] = Population PK analysis; assay type: in vivo, human
How it was run: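 A prior two‑compartment NONMEM model was refined, keeping its interindividual random effects. Covariates were tested on CL/F, Vc/F (age, body weight), Vp/F (body weight) and Ka (sex, fasting, PPI, H2B). Selection used stepwise forward addition (p 0.05) and backward elimination (p 0.005) by likelihood ratio test. Evaluation used nonparametric bootstrap and prediction‑corrected VPC.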

[11] = FIGHT-106, healthy participants, 13.5 mg
[12] = covariate effect, final population PK model

CCN1C(=O)N(c2c(F)c(OC)cc(OC)c2F)Cc2cnc3[nH]c(CN4CCOCC4)cc3c21 [pemigatinib]
Permeability [1]: high permeability | pH-dependent solubility [2]: poorly soluble at pH > 2 | Increase in AUC on co-administration of the H2B ranitidine [3, 11]: 3% | Reduction in C max on co-administration of the H2B ranitidine [3, 11]: 2% | Effect of concomitant PPI esomeprazole on pemigatinib exposure ([3]; FIGHT-106): only a modest effect | Reduction from baseline per 1-mg/dL increase in baseline serum phosphate level [4]: less than or equal to 0.185 mg/dL | AUC [5]: 2.85 µM·h | IC50 [6]: 75 nM | Model predicted ORR ([7]; 6 mg, model on mean change from baseline in serum phosphate): 29.7% | Model predicted ORR ([7]; 9 mg, model on mean change from baseline in serum phosphate): 41.4% | Model predicted ORR ([7]; 13.5 mg, model on AUCss, mean AUCss 2850 h∙nM): 45.2% | Model predicted ORR ([7]; 13.5 mg, model on mean change from baseline in serum phosphate): 47.1% | Model predicted ORR ([7]; 20 mg, model on mean change from baseline in serum phosphate): 46.8% | Median PFS ([7]; AUCss first quartile): 6.93 months | Median PFS ([7]; AUCss fourth quartile): 7.03 months | Median PFS ([7]; AUCss second quartile): 6.93 months | Median PFS ([7]; AUCss third quartile): 9.20 months | IC50 [8]: 1100 nM | Estimated percentage change from baseline in serum creatinine concentration ([9]; 6 mg, dose-scaled mean post hoc AUCss): 14.2% | Estimated percentage change from baseline in serum creatinine concentration ([9]; 9 mg, dose-scaled mean post hoc AUCss): 18.3% | Estimated percentage change from baseline in serum creatinine concentration ([9]; 13.5 mg q.d., mean post hoc AUCss): 22.7% | Estimated percentage change from baseline in serum creatinine concentration ([9]; 20 mg, dose-scaled mean post hoc AUCss): 26.9% | Reduction in K a with use of PPI ([10]; concomitant PPI vs no PPI): 62% | Body weight on V c/F [10, 12]: 0.842% | Body weight to V p/F [10, 12]: 1.13% | H2B antagonist on D1 [10, 12]: −33.4% | Male sex on CL/F [10, 12]: 26.2% | Male sex on K a [10, 12]: −58.3% | PPI on K a [10, 12]: −62.0% | Phosphate binder on CL/F [10, 12]: −15.5% | D1 (duration of zero-order drug release), population mean ([10]; final population PK model): 0.810 h | K a (absorption rate constant), population mean ([10]; final population PK model): 3.67 h⁻¹ | CL/F (apparent clearance), population mean ([10]; final population PK model, 467 participants): 10.7 L/h | Higher CL/F in men compared with women ([10]; human, in vivo): 26.2% | Lower K a in men compared with women ([10]; human, in vivo): 58.3% | Reduction in D1 with use of H2B ([10]; human, in vivo): 33.4% | Vd/F ([10]; human, plasma, oral): 118 L | Reduction in CL/F with use of phosphate-binding agents ([10]; users vs nonusers): 15.5%
